Source: ChEMBL document CHEMBL1132479, “Synthesis, physicochemical characterization, and biological evaluation of 2-(1'-hydroxyalkyl)-3-hydroxypyridin-4-ones: novel iron chelators with enhanced pFe(3+) values” (J Med Chem, 1999)

Legend:
Rattus norvegicus [1] = assay: (§1) Compound was tested in vivo for Iron mobilization efficacy against hepatocytes in normal fasted rats (loaded with [59Fe]-Ferritin).; format: functional, Hepatocyte; design: concentration or dose not given beside the values
Outline: (§2)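 Fasted normal rats (190–230 g) received [59Fe]ferritin by tail vein to label hepatocyte iron. One hour later chelator was given orally at 450 µmol/kg; controls received an equal volume of water. Rats were kept in metabolic cages, with food allowed 1 h after dosing and water unrestricted. At 24 h, liver and GI tract plus feces were gamma-counted. Mean ± SD, n=5.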

[2] = Affinity constant log K2 value for Fe(III) complex; format: ADME
Outline: (§3)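 Spectrophotometric titration of Fe(III) with ligand at a ligand:iron ratio of about 10:1, with 0.2 M KOH added by programmed autoburette. Full spectra were recorded across pH, e.g. 1.59–10.05 with [Fe(III)] = 1.8×10^-4 M. Cumulative stability constants were optimized by non-linear least-squares regression using the predetermined pKa values, electrode slope and electrode zero.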

[3] = Affinity constant log K3 value for Fe(III) complex; format: ADME; outline: as §3
[4] = Affinity constant log K1 value for Fe(III) complex; format: ADME; outline: as §3
[5] = Ligand pka1 value was investigated by potentiometric titration; format: physicochemical; conditions: read-out: pKa1
Outline: (§4)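 Simultaneous potentiometric and UV/vis titration in 0.1 M KCl (25 mL), acidified with 0.2 M HCl and titrated with 0.2 M KOH in 0.01-mL increments. Run at 25 ± 0.5 °C under argon. Electrode zero was set by a blank titration using Gran's plot. pKa values came from non-linear least-squares regression, accurate to ±0.02 pH unit.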

[6] = Affinity constant log beta-3 value for Fe(III) complex; format: ADME; outline: as §3
Rattus norvegicus [7] = assay: Compound was tested in vivo for Iron mobilization against hepatocytes in normal fasted rats (loaded with [59Fe]-Ferritin).; format: functional, Hepatocyte; outline: as §2
[8] = Ligand pka2 value was investigated by potentiometric titration; format: physicochemical; conditions: read-out: pKa2; outline: as §4
[9] = Partition coefficient (logD7.4); format: physicochemical; conditions: octanol/water, pH 7.4
Outline: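 Partitioning between 1-octanol and 50 mM MOPS buffer pH 7.4 (mutually saturated) in an automated continuous-flow filter-probe system. Compound was dissolved in buffer to an absorbance of 0.5–1.5 at ~280 nm. The aqueous phase was separated by a hydrophilic cellulose filter and monitored spectrophotometrically. D7.4 was calculated after each octanol addition.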

[10] = pFe3+ (negative logarithm of the concentration of the free Iron(III) in solution) of the compound.; format: ADME
Outline: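 pFe3+ is the negative log of free Fe(III), calculated from the ligand pKa values and Fe(III) stability constants at total ligand 10^-5 M, total iron 10^-6 M, pH 7.4.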

[11] = Partition coefficient (logP); format: physicochemical; conditions: octanol/water
Rattus norvegicus [12] = assay: Compound was tested in vivo for Iron mobilization against hepatocytes in normal fasted rats ( loaded with [59Fe]-Ferritin).; format: functional, Hepatocyte; outline: as §2
[13] = Ligand pka1 value was investigated by spectrophotometric titration; format: physicochemical; conditions: read-out: pKa1; outline: as §4
Rattus norvegicus [14] = assay: as §1; format: functional, Hepatocyte; outline: as §2
Rattus norvegicus [15] = assay: Compound was tested in vivo for Iron mobilization efficacy against hepatocytes in normal fasted rats(loaded with [59Fe]-Ferritin).; format: functional, Hepatocyte
Outline: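 Normal fasted rats (190–230 g); hepatocyte iron labelled with [59Fe]ferritin given by tail vein. One hour later, chelator 450 µmol/kg was given orally; controls received an equivalent volume of water. Rats were housed in individual metabolic cages with urine and feces collected. Killed 24 h after ferritin; liver and GI tract with contents and feces were gamma counted. Means ± SD, n=5.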

[16] = Ligand pka2 value was investigated by spectrophotometric titration; format: physicochemical; conditions: read-out: pKa2; outline: as §4

SMILES	Efficacy (Rattus norvegicus [1])	Log K2 [2]	Log K3 [3]	Log K1 [4]	pKa [5]	Log beta3 [6]	Iron mobilization (Rattus norvegicus [7])	pKa [8]	logD [9]	pFe3 [10]	logP [11]	Iron mobilization (Rattus norvegicus [12])	pKa [13]	Iron mobilization (Rattus norvegicus [14])	Efficacy (Rattus norvegicus [15])	pKa [16]
Cc1cc(=O)c(O)c(C(C)O)n1C (stereo not drawn)	44.5%	11.09	9.05	15.38	3.54	35.5	48.4%	8.99	-0.606	21.5	-0.606	–	–	–	–	–
Cc1cc(=O)c(O)c(CO)n1C	0.6%	11.57	9.55	14.39	3.32	35.5	4.5%	9.44	-1.01	20.4	-1.01	–	–	–	–	–
Cc1c(O)c(=O)ccn1CCCO	26%	–	–	–	–	–	–	–	–	–	–	–	–	–	–	–
CCn1ccc(=O)c(O)c1CO	29.4%	11.16	9.43	14.66	2.8	35.3	–	9.27	-0.854	21	-0.854	33.3%	–	–	–	–
Cc1c(O)c(=O)ccn1CCCOC(=O)c1ccccc1	32.5%	–	–	–	–	–	–	–	1.25	–	1.25	–	–	–	–	–
CCc1c(O)c(=O)ccn1CCOC(=O)C(C)(C)C	19.1%	–	–	–	–	–	–	–	1.16	–	1.16	–	–	–	–	–
CCc1c(O)c(=O)ccn1CCO	12.9%	–	–	–	–	–	–	–	–	–	–	–	–	–	–	–
CCC(O)c1c(O)c(=O)cc(C)n1C (stereo not drawn)	56.5%	11.48	9.05	14.5	3.76	35	60.4%	9	-0.134	21	-0.134	–	3.78	–	–	–
CCn1ccc(=O)c(O)c1C(C)O (stereo not drawn)	50.6%	10.97	8.9	15.21	3.03	35.1	–	8.77	-0.575	21.4	-0.575	–	–	54.5%	–	–
CCc1c(O)c(=O)ccn1CC	55.8%	11.76	9.84	15.2	3.81	36.8	–	9.93	–	19.7	–	–	–	–	–	–
Cc1c(O)c(=O)ccn1C [DEFERIPRONE]	–	12.19	9.69	14.56	–	36.4	–	9.77	–	19.4	–	–	–	–	9.5%	–
CC(O)c1c(O)c(=O)ccn1CCCO (stereo not drawn)	10.6%	10.87	8.87	14.93	2.98	34.7	14.5%	8.72	-1.12	21.5	-1.12	–	–	–	–	–
Cn1ccc(=O)c(O)c1CO	4.6%	11.27	9.58	14.47	2.92	35.3	8.44%	9.11	-1.32	20.9	-1.32	–	–	–	–	9.11
CCn1c(C)cc(=O)c(O)c1CO	9%	11.6	9.64	14.37	3.29	35.6	12.9%	9.45	-0.652	20.4	-0.652	–	–	–	–	–
O=C(OCCCn1ccc(=O)c(O)c1CO)c1ccccc1	52.1%	–	–	–	–	–	56%	–	0.749	–	0.749	–	–	–	–	–
O=c1ccn(CCCO)c(CO)c1O	7.8%	10.01	9.57	15.67	3.02	35.3	11.7%	9.29	-1.25	20.7	-1.25	–	–	–	–	–
